Bioassay records: PubChem, several laboratories
UPR XBP1 act: adaptive UPR (XBP1) activation; CHO-XBP1 luciferase reporter, IRE1-XBP1 UPR activation, luminescence; percent of tunicamycin response, DMSO as zero; activation, % at 20 µM; 330,000 tested, 0.33% active; AID 463104;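 active means versus positive control, 20 µM dose yields 30% or more activation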;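 further: 100% = tunicamycin at 10 µg/mL and 0% = DMSO only wells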
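Material: CHO-XBP1 cells stably carrying IRE1-XBP1-driven luciferase reporter | Medium: F12 with 10% serum | Compound dosing: 20 µM single concentration, DMSO 1% | Incubation: Overnight seeding at 37 °C, 6 h compound treatment at 37 °C | Detection: Steady-Glo luminescence read | Read-out basis: % activation of reporter signal versus tunicamycin and DMSO controls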
CHOP inhibitor: inhibitors of CHOP induction in ER stress response. 220,000 tested, 3.8% active. CHO-K1 CHOP-promoter luciferase, tunicamycin-induced, 15-18 h. AID 2732. inhibition, % at 10 µM;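 active means compounds that reduced the stress-induced luciferase reporter signal by more than about 70% of percent inhibition, limit read from the data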;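 further: 0% = tunicamycin plus vehicle and 100% = wells without tunicamycin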
CHOP UPR activ: activators of apoptotic arm of unfolded protein response (CHOP) | 330,000 tested, 0.34% active | activation, % at 10 µM | CHO-CHOP luciferase reporter, UPR activation, luminescence; percent of tunicamycin response over DMSO baseline;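 active means at 10 µM dose, activation of 40% or more, normalized to positive control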;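 further: 100% = tunicamycin at 10 µg/mL and 0% = DMSO alone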
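Dosing – one dose, 10 µM in 0.5% DMSO · System – CHO-CHOP cells, stable luciferase reporter of PERK-eIF2a-CHOP signalling · Input – 500 cells/well · Control set – tunicamycin 10 µg/mL final as positive, DMSO-only wells as negative · Timing – 6 h compound treatment, 37 °C · Measure – % activation vs tunicamycin · Technique – luminescence read with Steady-Glo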
MPTP inh: permeability transition pore inhibition. isolated mouse mitochondria, Ca2+ swelling absorbance, 30 min. inhibition, % at 10 µM. 360,000 tested, 1.4% active. AID 602449;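 active means inhibition of 50% or more, scaled per plate between neutral and stimulator controls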;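 further: 0% = DMSO wells given calcium and 100% = 1 mM EGTA wells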
GRIN3A LBD mod: NR3A (human) ligand-binding domain modulation | NR3A LBD differential scanning fluorimetry, Tm shift; 0% = protein alone, 100% = glycine-bound protein | Tm shift relative to glycine control, % at 25 µM | 340,000 tested, 2.5% active | AID 1259313;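 active means melting temperature shift of at least 10% of the positive control shift, at one fixed dose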
aDG glyco up: alpha-DG glycosylation activation | activation, % at 10 µM | Pro5-aDG cells, alpha-DG glycosylation AlphaScreen (IIH6); 0% Pro5, 100% B10-LARGE cell signal | 360,000 tested, 0.22% active | AID 624168;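 active means activation of at least 8% versus controls, or a plate z-score of at least 8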;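 further: Pro5 are CHO cells carrying HIG-tagged alpha-DG that lacks glycosylation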
XBP1 UPR conf: adaptive UPR (XBP1) activation, confirmed. shares compounds with UPR XBP1 act. CHO-XBP1 IRE1-XBP1 luciferase reporter, luminescence. activation, % at 20 µM. 1,000 tested, 63% active. AID 485299;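 active means reporter signal at least 30% of the positive control's activation in two or more of four replicate wells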;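 further: plate controls were DMSO negative control for no effect and tunicamycin 10 µg/mL positive control for full effect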
Numbers without * were called inactive; nt = no result shown. An excerpt weighted towards active compounds, which were near 5.6% of everything screened.

SMILES | UPR XBP1 act | CHOP inhibitor | CHOP UPR activ | MPTP inh | GRIN3A LBD mod | aDG glyco up | XBP1 UPR conf
CC1(C)CC2CC(C)(CN2C(=O)COC(=O)c2ccccc2C(F)(F)F)C1 (stereo not given) | -2 | nt | 0 | -1 | 2 | 0 | nt
CCc1nc2c(OCc3cc(Cl)cc(Cl)c3)cccn2c1N(C)C(=O)c1ccccc1F | nt | nt | nt | 0 | nt | 0 | nt
CC(=O)Oc1ccc([C@@H]2COc3c(ccc4c3C=CC(C)(C)O4)C2)c(OC(C)=O)c1 | 1 | nt | 2 | 7 | -2 | 0 | nt
COc1ccc(OCC(=O)OCC(=O)NC2CCCCC2C)cc1 (stereo not given) | 1 | nt | 1 | 1 | 0 | 0 | nt
COc1ccc(NC(=S)Nc2cccc(Cl)c2)cc1OC | -2 | -15 | 7 | 8 | -3 | 0 | nt
COc1ccc(CCC(=O)Nc2cc(S(=O)(=O)N3CCCCC3)ccc2N(C)C)cc1 | -1 | nt | -1 | -2 | 2 | 0 | nt
Cc1c(C(=O)Nc2nccs2)oc2ccc(F)cc12 | -1 | nt | 3 | 2 | 1 | 0 | nt
CCc1ccc(OCCNc2cc(N3CCNC(C)C3)ccc2[N+](=O)[O-])cc1 (stereo not given) | 56* | nt | 5 | 4 | -7 | 0 | 68*
CC(C)C[C@H](NC(=O)c1nc[nH]c1C(=O)N[C@@H](CC(C)C)C(=O)OC(C)(C)C)C(=O)OC(C)(C)C | 45* | 28 | 7 | 0 | -8 | 0 | 26
CO/N=C/C1CCN(c2ncc(C(F)(F)F)cc2Cl)C1=O (stereo not given) | -2 | 16 | -2 | 0 | 2 | 0 | nt
CCn1nc(C)cc1C(=O)Sc1cccc(Cl)c1 | 49* | -34 | 5 | -1 | 4 | 0 | 5
COc1cc(NC2CCCCC2O)c2nc(-c3ccc(Cl)cc3)ccc2c1 (stereo not given) | 31* | -18 | 26 | 0 | 1 | 1 | 16
COc1ccc(-c2nc3scc(-c4ccc(OC)c(OC)c4)c3c(=O)o2)cc1 | 41* | 92* | 12 | 1 | 3 | 0 | 47*
Cc1ccc(-n2nc3c(N4CCC(C(=O)NCCc5ccccc5C)CC4)nnc(C)c3c2C)cc1 | 39* | nt | 3 | -3 | -5 | 1 | 30*
COc1cc(/C=C/c2ccc3cccc(O)c3n2)ccc1O | 60* | nt | 28 | 2 | 1 | 0 | 36*
O=C(Nc1ccc(-n2nncc2-c2ccco2)cc1)c1cc2ccccc2oc1=O | 67* | -12 | 6 | 2 | -1 | -1 | 1
CCN(CC)S(=O)(=O)c1ccc2[nH]c(=O)cc(C(=O)Nc3ccccc3N3CCOCC3)c2c1 | -2 | nt | 0 | 0 | 2 | 0 | nt
COc1cc2c3c(c1)C(C)=CC(C)(C)N3C(=O)C2=O | 12 | -43 | 2 | 1 | 1 | -1 | nt
CCOC(=O)Cn1c(=N)n(CCOc2ccc(Br)cc2)c2ccccc21 | 2 | 5 | -2 | 3 | 1 | 0 | nt
Oc1ccc2ccccc2c1C=Nc1ccccc1-c1nc2ccccc2[nH]1 | 37* | 73* | 26 | 3 | -4 | 0 | 5
O=[N+]([O-])c1cccc(/C=C/c2nc(C=Nc3ccccc3)c(O)o2)c1 | 36* | 8 | 2 | 3 | 11* | 0 | 24
NC1=NC[C@@H](CC2CCCCC2)N1CCc1cc(C(F)(F)F)cc(C(F)(F)F)c1 | 49* | nt | 1 | 8 | -3 | 0 | 55*
O=C(N/N=C/c1ccc(Cl)cc1)c1sccc1OCc1ccc(F)cc1 | 50* | -7 | 3 | 3 | 22* | 0 | 55*
Cc1ccc(Cl)cc1N1CCN(Cc2nc3c(c(=O)[nH]c(=O)n3C)n2CCc2ccccc2)CC1 | 46* | 25 | 22 | 4 | 0 | 0 | 55*
Cc1cc(C)c2c(n1)sc1c(-c3ccccc3)c(C#N)c(N)nc12 | 91* | 51 | 27 | 2 | 2 | 0 | 48*
SMILES | UPR XBP1 act | CHOP inhibitor | CHOP UPR activ | MPTP inh | GRIN3A LBD mod | aDG glyco up | XBP1 UPR conf
COCCCn1c(=NC(=O)c2ccccc2)c(C#N)cc2c(=O)n3cccc(C)c3nc21 | 43* | 2 | 3 | 0 | 5 | 0 | -2
CSC1=NC(C)(C)C=C(/C=C/c2ccc(Cl)cc2)N1 | 35* | -22 | 8 | 3 | -4 | 1 | 45*
CCCC(=O)NC(c1ccco1)c1cc(Cl)c2cccnc2c1O (stereo not given) | 0 | -5 | -2 | -9 | 3 | 0 | nt
CCCCC1=CC2=C(c3ccco3)C(=O)C(C)(OC(=O)c3ccc(OC)cc3)C(=O)C2=CN1CC(C)C (stereo not given) | 33* | 79* | 19 | -2 | -3 | 0 | -2
CCOc1ccccc1NC(=O)Cn1c(=O)n(-c2ccccc2)c(=O)c2oc3ccccc3c21 | 65* | 63 | 2 | 0 | 0 | 0 | 94*
Cc1ccc(Cn2c(=O)n(-c3ccccc3)c(=O)c3ccc(C(=O)NCc4ccco4)cc32)cc1 | 35* | 84* | 1 | -1 | -1 | 0 | 31*
COc1ccc(CNC(=O)CN(C(=O)c2snc(C(N)=O)c2N)c2ccc(OC)c(OC)c2)cc1 | -2 | nt | 1 | 1 | -2 | 0 | nt
CNC(=S)N/N=C1\C(=O)c2cccc3cccc1c23 | 33* | -129 | 33 | 0 | -5 | -1 | 22
Brc1cc2c(cc1/C=N/Nc1nc3ccccc3s1)OCO2 | 33* | 69 | 4 | 3 | 0 | 0 | 155*
CCCCCCCCn1ccc(=N)cc1 | 1 | 62 | 16 | -1 | 2 | 0 | nt
CCCCNC(=S)N(CCN(C)C)Cc1cc2cc3c(cc2[nH]c1=O)OCCO3 | -4 | nt | 1 | 0 | -1 | 0 | nt
CCCCn1nc(C(=O)NCC(c2cccs2)N2CCOCC2)c2ccccc2c1=O (stereo not given) | -3 | nt | 5 | 2 | 3 | 1 | nt
CCNc1nc(NCC)n2c(SC(C(=O)Nc3cc(Cl)cc(Cl)c3)c3ccccc3)nnc2n1 (stereo not given) | 90* | 90* | 15 | 5 | 11* | 1 | 25
CC(C)C(=O)N1CCC1(C)C(=O)Nc1ccc(-n2cncn2)cc1 (stereo not given) | nt | nt | nt | 0 | nt | 0 | nt
Cc1ccc(Cl)cc1N1CCN(Cc2nc3c(c(=O)[nH]c(=O)n3C)n2Cc2ccccc2F)CC1 | 4 | nt | 2 | 1 | 0 | 0 | nt
COc1ccc(OC)c(Nc2nc(NCc3ccco3)nc(N)c2[N+](=O)[O-])c1 | 55* | 34 | 1 | 6 | 5 | 0 | 62*
